Measured values gathered from unrelated publications.
Compare with care: the assays were run in different laboratories.
Target: Tyrosine-protein kinase receptor UFO (AXL, Homo sapiens, UniProt P30530)

SMILES	observed	action	method	tested at	measurement	value
COc1cc2ncnc(Nc3ccc(Oc4ccccc4)cc3C)c2cc1OC	enzyme activity	inhibitor		1 µM	inhibition	8%
COc1cc2c(Nc3ccc(Br)cc3F)ncnc2cc1OCC1CCN(C)CC1	cell-free assay			0.5 µM	remaining signal	55%
CCN(CC)CCNC(=O)c1c(C)[nH]c(/C=C2\C(=O)Nc3ccc(F)cc32)c1C	enzyme activity	inhibitor		0.3 µM	inhibition	75%
O=C(Nc1cnn(-c2csc(C(=O)NC3COC3)c2)c1)Nc1c(F)cccc1Cl	enzyme activity	inhibitor		5 µM	remaining activity	73%
COc1ccc(C(=O)Nc2sc3c(c2C(N)=O)CCCC3)cc1OC	enzyme activity	inhibitor		0.5 µM	remaining activity	84.4%
O=C(Nc1ccc(Oc2ccc(F)cc2)cc1)N1CCc2ncccc2[C@H]1c1ccc(F)cc1	cell-free assay		competition with immobilised ligand	1 µM	remaining binding	77%
CS(=O)(=O)CCNCc1ccc(-c2ccc3ncnc(Nc4ccc(OCc5cccc(F)c5)c(Cl)c4)c3c2)o1	cell-free assay			0.5 µM	remaining signal	96.2%
CN([C@@H]1CCc2c(CC(=O)O)c3ccccc3n2C1)S(=O)(=O)c1ccc(F)cc1	cell-free assay		competition with immobilised ligand	1 µM	remaining binding	100%
CC/C(=N\NC(=O)NCc1cccc(O)c1)c1ccc(O)c(C)c1O	enzyme activity	inhibitor		0.1 µM	inhibition	1.3%
O=C(Nc1cccnn1)N1CCC(=Cc2cccc(Oc3ccc(C(F)(F)F)cn3)c2)CC1	cell-free assay		competition with immobilised ligand	1 µM	remaining binding	100%
Cc1ccc(C(=O)Nc2ccc(CN3CCN(C)CC3)c(C(F)(F)F)c2)cc1C#Cc1cnc2cccnn12	enzyme activity			23.5 nM	remaining activity	45%
CC(C)(O)[C@H]1CC[C@H](Nc2ccc3ncc(-c4cccc(C(F)(F)F)c4)n3n2)CC1	enzyme activity	inhibitor		1 µM	remaining activity	78%
Cc1cc(C)c(-n2ccn3nc(-c4cccnc4)cc23)cc1NC(=O)c1cc(C#N)cc(S(F)(F)(F)(F)F)c1	cell-free assay		competition with immobilised ligand	0.1 µM	remaining binding	80.5%
CCN(CC)CCNC(=O)c1c(C)[nH]c(/C=C2\C(=O)Nc3ccc(F)cc32)c1C	enzyme activity	inhibitor		0.1 µM	remaining activity	41%
CNC(=O)c1cc(Oc2ccc(NC(=O)Nc3ccc(Cl)c(C(F)(F)F)c3)cc2)ccn1	enzyme activity	inhibitor		10 µM	inhibition	68%
Cc1cc(NC(=O)c2cccc(S(F)(F)(F)(F)F)c2)cc(-n2ccn3nc(-c4cccnc4)cc23)c1	cell-free assay		competition with immobilised ligand	1 µM	remaining binding	100%

SMILES	observed	action	method	tested at	measurement	value
Cc1[nH]c(/C=C2\C(=O)Nc3ccc(F)cc32)c(C)c1C(=O)N[C@H]1CCN(C(=O)N(C)C)C1	enzyme activity	inhibitor		0.1 µM	remaining activity	89%
COc1cc2nccc(Oc3ccc(NC(=S)NC(=O)c4ccccc4C)cc3)c2cc1OC	enzyme activity	inhibitor		0.5 µM	remaining activity	80.4%
Cc1ccc(C(=O)NCc2ccsc2)cc1C#Cc1cn(C(C)C)c2ncnc(N)c12	enzyme activity	inhibitor		1 µM	activity vs control	72%
C=CC(=O)Nc1cc(Nc2nccc(Nc3cc(Cl)c(F)cc3C(C)(C)O)n2)c(OC)cc1N1CC[C@@H](N(C)C)C1	enzyme activity	inhibitor		1 µM	inhibition	16%
CCN(CC)c1ccc(C2=NNC(=O)CC2C)cc1[N+](=O)[O-] (centres unmarked)	enzyme activity	inhibitor		10 µM	remaining activity	94%
Cc1cnc(NC2CCOCC2)nc1-n1cnc(C(=O)NC(CN)c2cc(F)cc(Cl)c2)c1 (centres unmarked)	enzyme activity	inhibitor	radiometric	1 µM	remaining activity	103%
CS(=O)(=O)N1CCCC(NC(=O)[C@H](CCC2CCCCC2)NC(=O)c2ccc(CNc3ncnc4c3nnn4-c3ccccc3)cc2)C1 (some centres unmarked)	cell-free assay		competition with immobilised ligand	0.1 µM	remaining binding	79%
CC(C)(C)c1nc(-c2cccc(NS(=O)(=O)c3c(F)cccc3F)c2F)c(-c2ccnc(N)n2)s1	enzyme activity	inhibitor	radiometric	1 µM	remaining activity	75%
Clc1ccc(Nc2nnc(Cc3ccncc3)c3ccccc23)cc1	cell-free assay			0.5 µM	remaining signal	98.3%
CC(=O)N1CCC(c2ccc(C(=O)NC(=N)N)cc2C(F)(F)F)CC1	cell-free assay		competition with immobilised ligand	1 µM	remaining binding	100%
Cc1sc(C(=O)NC2COC2)cc1-n1cc(NC(=O)Nc2c(F)cccc2Cl)cn1	enzyme activity	inhibitor		10 µM	remaining activity	86.6%
CCN(CC)CCNC(=O)c1c(C)[nH]c(/C=C2\C(=O)Nc3ccc(Cl)cc32)c1C	enzyme activity	inhibitor		0.5 µM	remaining activity	25.2%
CN(C)C(=O)Cn1cc(-c2nc([C@@](C)(c3ccc(-c4cnc(N)nc4)cc3)C3CC3)no2)cn1	cell-free assay		competition with immobilised ligand	1 µM	remaining binding	98%
CN1CC(Oc2cnc(C#N)cc2-c2ccn3nc(NC(=O)C4CC4)cc3c2)C1	enzyme activity	inhibitor		1 µM	inhibition	-5%
O=c1cc(-c2cccc3c2Sc2ccccc2S3)oc(N2CCOCC2)c1	enzyme activity	inhibitor		0.5 µM	remaining activity	106%
CNCc1ccc(-c2cc(-c3nc(-c4ccc(S(=O)(=O)C(C)C)cc4)cnc3N)on2)cc1	enzyme activity	inhibitor		2 µM	inhibition	75%
